The full list was thinned out, with hits kept by preference.
INS-1E ATP HTS – protection of INS-1E cells from cytokine death, primary screen, ATP luminescence, single point. INS-1E cytokine-induced death, 48 h; normalised: neutral wells 0, positive control 100. protection from cytokine-induced ATP loss, % at 10 µM. actives 0.1% (n = 20,000);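 active = mean replicate protection from cytokine-induced ATP loss at least 50% and at least 75% of replicates each reaching 50%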
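Test system: INS-1E rat cells | Quantity: 8000 cells per well | Medium: Phenol-red-free RPMI with 5% fetal bovine serum | Reagent: Cytokine cocktail of IFN-γ, TNF-α and IL-1β | Doses: One compound concentration, pin transfer | Timing: 48 h co-treatment, 10 min post-lysis read | Technique: Luminescent ATP assay (CellTiter-Glo)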
A1 apoptosis 2 – A1 inhibitors via caspase activation, primary screen, cell-based, luminescence, HTS, two replicates; caspase activation, % (test concentration not listed); AID 2465, 2010; MEF A1-2A-BIM cells, caspase-Glo luminescence, 3 h; percent of clofoctol response, DMSO zero; 24,000 tested, under 10 active; in the data active = caspase activation above about 5.9%
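Test system – A1-2A-BIM-expressing MEF cells · Input – 2500 cells/well · Medium – RPMI-1640 growth medium with 10% FBS · Compound dosing – 50 nL pinned compound · Timing – 3 h compound exposure at 37 °C · Technique – Caspase-Glo luminescence (DEVD substrate) · Evaluation – Caspase-3/7 activity from luminescence increase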
T cruzi HTS – inhibitors of intracellular Trypanosoma cruzi, primary screen, cell-based, plate reader, single point, set 2; activity score (inhibition), % at 5.01 µM; intracellular Trypanosoma cruzi in host cells; AID 651903, 2012; actives 4.9% (n = 22,000); in the data active = activity score above about 55%;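 note: parasites and compound incubated about four days before reading; 0% = median of neutral control wells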
* = called active by the depositor; . = no result given.

SMILES	INS-1E ATP HTS	A1 apoptosis 2	T cruzi HTS
C[C@H]1CN([C@@H](C)CO)C(=O)c2cccc(NC(=O)c3ccncc3)c2O[C@H]1CN(C)C(=O)Nc1ccc(C(F)(F)F)cc1	8	1	86*
C=CCOC(=O)[C@H]1[C@@H]2C(=O)O[C@@H](c3ccccc3)[C@@H](c3ccccc3)N2[C@@H](c2ccc(OCCOC(=O)[C@@H]3C[C@@H]4C(=O)N5CCC[C@H]5C(=O)N4[C@@H]3c3cccc(OCCO)c3)cc2)[C@]12C(=O)Nc1ccc(I)cc12	.	1	.
C[C@@H]1CN([C@@H](C)CO)C(=O)Cc2cc(NC(=O)Nc3ccc(C(F)(F)F)cc3)ccc2O[C@@H]1CN(C)Cc1ccc2c(c1)OCO2	-35	.	58*
C[C@H](CO)N1C[C@H](C)[C@H](CN(C)C(=O)Nc2ccc(F)cc2)Oc2c(NC(=O)c3ccc(-c4nccs4)cc3)cccc2C1=O	14	.	-12
CC1=C(C/C=N/NC(=O)c2ccccc2O)C(C)(C)CCC1	1	0	-24
C[C@@H]1CCCCO[C@H](CN(C)C(=O)Nc2ccc(C(F)(F)F)cc2)[C@@H](C)CN([C@H](C)CO)C(=O)c2cc(NC(=O)CCC(F)(F)F)ccc2O1	-12	1	66*
C[C@H]1CN([C@@H](C)CO)C(=O)c2cccc(NC(=O)c3ccc(-c4nccs4)cc3)c2O[C@H]1CN(C)C(=O)Nc1ccc(C(F)(F)F)cc1	-11	.	24
O=C1O[C@@H](c2ccccc2)[C@@H](c2ccccc2)N2[C@@H](c3ccccc3OCCO)[C@]3(C(=O)Nc4ccccc43)[C@@H](C(=O)NC[C@H](O)c3ccccc3)[C@H]12	.	0	.
Cc1ccc(S(=O)(=O)Nc2ccc3c(c2)C(=O)N([C@@H](C)CO)C[C@H](C)[C@@H](CN(C)Cc2ccc(C(F)(F)F)cc2)O3)cc1	.	.	65*
C[C@H](CO)N1C[C@H](C)[C@H](CN(C)C(=O)Nc2cccc3ccccc23)Oc2ncc(-c3ccc(F)cc3)cc2C1=O	-3	1	33
C[C@@H]1CN([C@H](C)CO)C(=O)c2cc(NC(=O)Nc3cccc4ccccc34)ccc2O[C@@H]1CN(C)Cc1ccc(C(F)(F)F)cc1	-11	0	75*
O=C(C1=C[C@H](c2ccc3c(c2)Cc2ccccc2-3)C[C@H](OCc2ccc(CO)cc2)O1)N1CCCCC1	.	1	.
C[C@H](CO)N1C[C@H](C)[C@H](CN(C)Cc2ccncc2)Oc2c(NC(=O)c3nc4ccccc4s3)cccc2C1=O	1	.	11
O=C(NO)c1cccc(C(=O)N/N=C/c2cc3c(cc2Br)OCO3)c1	0	.	1
C[C@H](CO)N1C[C@H](C)[C@@H](CN(C)S(=O)(=O)c2ccc(Cl)cc2)Oc2c(NC(=O)Nc3ccccc3)cccc2C1=O	1	0	68*
C[C@@H]1CN([C@@H](C)CO)C(=O)c2cc(NC(=O)Nc3cccc4ccccc34)ccc2O[C@@H]1CN(C)Cc1ccc(C(F)(F)F)cc1	.	.	59*
C[C@@H]1CN([C@@H](C)CO)C(=O)c2cccc(NC(=O)c3ccncc3)c2O[C@H]1CN(C)Cc1ccc2c(c1)OCO2	4	0	59*
C[C@@H]1CCCCO[C@H](CN(C)Cc2ccc(Cl)c(Cl)c2)[C@@H](C)CN([C@@H](C)CO)C(=O)c2cc(NS(=O)(=O)c3ccc(F)cc3)ccc2O1	.	-1	.
C[C@@H]1CN([C@H](C)CO)C(=O)Cc2cc(NC(=O)Nc3ccccc3)ccc2O[C@H]1CN(C)Cc1ccc2c(c1)OCO2	-6	-1	-9
CC1(C)COC(CCC/C=N/NC(=O)CCCCCCC(=O)O)OC1	1	.	-27
Cc1noc(C)c1NC(=O)Nc1cccc2c1O[C@@H](CN(C)S(C)(=O)=O)[C@@H](C)CN([C@@H](C)CO)C2=O	-59	.	67*
C[C@H](CO)N1C[C@H](C)[C@H](CN(C)Cc2ccc3c(c2)OCO3)Oc2c(NC(=O)c3cnccn3)cccc2C1=O	1	.	1
C[C@H]1CCCCO[C@H](CN(C)C(=O)Nc2ccccc2)[C@@H](C)CN([C@@H](C)CO)C(=O)c2cc(NC(=O)Nc3ccc(C(F)(F)F)cc3)ccc2O1	.	1	.
C[C@H]1CN([C@@H](C)CO)C(=O)c2cccc(NC(=O)Nc3ccc4c(c3)OCO4)c2O[C@H]1CN(C)Cc1ccc2c(c1)OCO2	-12	.	-17
C[C@H](CO)N1C[C@H](C)[C@H](CN(C)Cc2ccccc2)Oc2ncc(-c3cc4ccccc4o3)cc2C1=O	.	-1	59*
SMILES	INS-1E ATP HTS	A1 apoptosis 2	T cruzi HTS
C[C@@H]1CN([C@H](C)CO)C(=O)c2cccc(NC(=O)Nc3ccc(C(F)(F)F)cc3)c2O[C@H]1CN(C)C(=O)Nc1cccc2ccccc12	-17	-1	-4
C[C@@H]1CN([C@H](C)CO)C(=O)c2cc(N(C)C)ccc2O[C@H]1CN(C)Cc1ccc(C(=O)Nc2ccccc2N)cc1	31	.	63*
C[C@H](CO)N1C[C@H](C)[C@H](CN(C)S(=O)(=O)c2ccc(F)cc2)Oc2ncc(C#Cc3cccc(F)c3)cc2C1=O	.	0	65*
C[C@@H]1CN([C@H](C)CO)C(=O)c2cccc(NC(=O)c3ccc(-c4nccs4)cc3)c2O[C@@H]1CN(C)Cc1ccc2c(c1)OCO2	-5	0	15
O=C(NO)c1ccc(C(=O)N/N=C/c2cc(Cl)cc(Cl)c2O)cc1	24	-1	-8
C[C@@H]1CN([C@H](C)CO)C(=O)c2cccc(NC(=O)Nc3ccc4c(c3)OCO4)c2O[C@H]1CN(C)Cc1ccc(C(=O)Nc2ccccc2N)cc1	10	.	77*
COc1ccc(CN(C)C[C@@H]2Oc3ccc(NS(=O)(=O)c4ccc(Cl)cc4)cc3CC(=O)N([C@@H](C)CO)C[C@H]2C)cc1	.	-1	.
Cc1ccc(S(=O)(=O)Nc2ccc3c(c2)CC(=O)N([C@H](C)CO)C[C@@H](C)[C@H](CN(C)Cc2ccc(-c4ccccc4)cc2)O3)cc1	-16	1	54
O=C(N/N=C/c1ccc(S(=O)(=O)O)o1)c1ccccn1	-11	.	-17
C[C@H](CO)N1C[C@H](C)[C@H](CN(C)S(=O)(=O)c2ccccc2)Oc2ncc(C#Cc3cccc(F)c3)cc2C1=O	.	0	47
COc1cc(/C=N/NC(=O)CCCCCC(=O)NO)ccc1O	.	-1	.
C[C@H](CO)N1C[C@H](C)[C@H](CN(C)C(=O)NC2CCCCC2)Oc2ncc(C#Cc3cccc(F)c3)cc2C1=O	.	.	63*
Cc1ccc(S(=O)(=O)Nc2ccc3c(c2)C(=O)N([C@H](C)CO)C[C@@H](C)[C@H](CN(C)Cc2ccc(C(=O)O)cc2)O3)cc1	5	.	-25
C[C@@H]1CCCCO[C@H](CN(C)Cc2ccc(C(F)(F)F)cc2)[C@@H](C)CN([C@H](C)CO)C(=O)c2cc(NS(=O)(=O)c3cccs3)ccc2O1	-9	.	18

Screening data (PubChem BioAssay)
